Measurements: ChEMBL document CHEMBL2417499, “Structure-activity relationship studies of Niemann-Pick type C1-like 1 (NPC1L1) ligands identified by screening assay monitoring pharmacological chaperone effect” (Bioorg Med Chem, 2013)
pEC50: −log10 of the molar value. Active and inactive are the calls of the source. The rule behind the calls is not given here.

How the values were obtained:
[1] = target: T1, NPC intracellular cholesterol transporter 1 (Homo sapiens) (UniProt O15118); test: (§1) Binding affinity to NPC1 (unknown origin)
T1 sequence (whole entry): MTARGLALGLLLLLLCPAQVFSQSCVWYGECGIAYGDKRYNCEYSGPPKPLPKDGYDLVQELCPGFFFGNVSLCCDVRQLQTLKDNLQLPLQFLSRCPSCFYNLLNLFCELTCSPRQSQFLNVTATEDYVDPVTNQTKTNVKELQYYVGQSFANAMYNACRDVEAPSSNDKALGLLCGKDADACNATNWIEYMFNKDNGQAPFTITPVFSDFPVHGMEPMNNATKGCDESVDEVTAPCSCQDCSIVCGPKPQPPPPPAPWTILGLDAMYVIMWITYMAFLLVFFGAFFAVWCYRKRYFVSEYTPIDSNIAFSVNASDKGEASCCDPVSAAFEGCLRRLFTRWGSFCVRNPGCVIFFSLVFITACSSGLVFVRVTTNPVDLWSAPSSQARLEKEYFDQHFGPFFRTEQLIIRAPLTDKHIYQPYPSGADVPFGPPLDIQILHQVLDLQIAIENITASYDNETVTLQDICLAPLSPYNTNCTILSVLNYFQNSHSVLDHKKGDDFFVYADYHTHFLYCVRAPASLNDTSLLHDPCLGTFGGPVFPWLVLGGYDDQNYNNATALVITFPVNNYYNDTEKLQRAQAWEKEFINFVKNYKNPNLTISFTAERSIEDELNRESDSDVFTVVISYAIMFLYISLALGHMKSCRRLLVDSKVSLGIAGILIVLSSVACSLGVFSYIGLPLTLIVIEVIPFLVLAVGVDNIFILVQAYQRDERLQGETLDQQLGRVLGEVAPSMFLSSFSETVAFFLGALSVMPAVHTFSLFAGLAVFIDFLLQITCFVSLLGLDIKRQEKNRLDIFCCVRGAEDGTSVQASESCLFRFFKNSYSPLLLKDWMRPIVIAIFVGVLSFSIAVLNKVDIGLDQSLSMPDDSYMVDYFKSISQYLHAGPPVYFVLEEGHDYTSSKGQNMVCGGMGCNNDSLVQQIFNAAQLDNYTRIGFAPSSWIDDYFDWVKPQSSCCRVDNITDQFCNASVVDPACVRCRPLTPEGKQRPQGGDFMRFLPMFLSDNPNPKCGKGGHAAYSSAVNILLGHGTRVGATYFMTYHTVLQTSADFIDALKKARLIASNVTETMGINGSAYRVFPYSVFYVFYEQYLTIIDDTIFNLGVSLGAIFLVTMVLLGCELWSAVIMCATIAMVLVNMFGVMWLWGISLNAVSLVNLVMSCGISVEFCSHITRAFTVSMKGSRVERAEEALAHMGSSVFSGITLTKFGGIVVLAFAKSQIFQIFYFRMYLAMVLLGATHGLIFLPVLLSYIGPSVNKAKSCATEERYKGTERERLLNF

HEK293 [2] = test: Binding affinity to human GFP-tagged NPC1L1 L1072T/L1168I mutant expressed in HEK293 cells assessed as localization to endoplasmic reticulum and plasma membrane at 3 uM after 24 hrs by fluorescence microscopic analysis; assay type: cell-based
Method in brief: (§2)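 HEK293 cells stably expressing NPC1L1-GFP mutant from a CMV promoter, kept under G418 (0.4 mg/mL). Seeded at 6,000 cells/well on poly-lysine-coated glass in DMEM with 1% FBS. Dosed next day in 0.1% DMSO final for 24 h, then fixed in 3.7% formaldehyde and imaged at ×100. Each cell in 25 images scored ER 0 to PM 1; mean reported as % plasma membrane localization.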

HEK293 [3] = test: Binding affinity to human GFP-tagged NPC1L1 L1072T/L1168I mutant expressed in HEK293 cells assessed as protein stabilization after 24 hrs by fluorescence assay; assay type: cell-based
Method in brief: (§3)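 Stable HEK293 lines were grown to 70% confluency in phenol red-free medium in 12-well plates and exposed to vehicle or compound for 24 h. Supernatant GFP fluorescence was read and normalized to BCA total protein, n = 3.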

[4] = Binding affinity to human GFP-tagged NPC1L1 L1072T/L1168I mutant expressed in HEK293 cells assessed as localization to endoplasmic reticulum and plasma membrane after 24 hrs by fluorescence microscopic analysis; assay type: cell-based; settings: read-out: EC50
Method in brief: (§4)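 HEK293 cells stably expressing the GFP-tagged construct (G418 0.4 mg/mL) were seeded at 6,000 cells/well in DMEM with 1% FBS on poly-lysine-coated glass. On day 2 they were treated for 24 h, final DMSO 0.1%. Cells were fixed in 3.7% formaldehyde and imaged at ×100. Across 25 images, cells were scored ER 0 to PM 1 and averaged as % plasma membrane localization. EC50 was taken from this score.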

[5] = Binding affinity to human GFP-tagged NTD-deleted NPC1L1 L1072T/L1168I mutant expressed in HEK293 cells assessed as localization to plasma membrane after 24 hrs by fluorescence microscopic analysis; assay type: cell-based; method in brief: as §4
Homo sapiens = organism: Homo sapiens; test: Selectivity ratio of EC50 for NPC1 (unknown origin) to EC50 for human GFP-tagged NPC1L1 L1072T/L1168I mutant
[6] = target: T2, NPC intracellular cholesterol transporter 1 (Homo sapiens, UniProt O15118); test: as §1
T2 sequence (O15118 whole entry): T1 sequence (whole entry)

HEK293 [7] = test: Binding affinity to human GFP-tagged NTD-deleted NPC1L1 L1072T/L1168I mutant expressed in HEK293 cells assessed as protein stabilization after 24 hrs by fluorescence assay; assay type: cell-based; method in brief: as §3
HEK293 [8] = test: Binding affinity to human GFP-tagged NTD-deleted NPC1L1 L1072T/L1168I mutant expressed in HEK293 cells assessed as localization to plasma membrane at 10 uM after 24 hrs by fluorescence microscopic analysis; assay type: cell-based
Method in brief: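 HEK293 cells stably expressing the GFP-tagged NTD-deleted mutant were treated for 24 h with 0.1% final DMSO, then fixed in 3.7% formaldehyde. Cells were imaged at ×100 and scored from ER (0) to PM (1) over 25 images, reported as % plasma membrane localization.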

HEK293 [9] = test: Binding affinity to human GFP-tagged NPC1L1 L1072T/L1168I mutant expressed in HEK293 cells assessed as localization to endoplasmic reticulum and plasma membrane at 10 uM after 24 hrs by fluorescence microscopic analysis; assay type: cell-based; method in brief: as §2
HEK293 [10] = test: Competitive binding affinity to human GFP-tagged NPC1L1 L1072T/L1168I mutant expressed in HEK293 cells assessed as localization to endoplasmic reticulum and plasma membrane at 0.01 to 10 uM after 24 hrs by fluorescence microscopic analysis in presence of N,N-(Dimethyl)-delta(5)-cholenamid-3beta-yl N,N-bis(2-hydroxyethyl)carbamate; assay type: cell-based

**Q.** For CC(C)CCC[C@@H](C)[C@H]1CC[C@H]2[C@@H]3C[C@@H](O)[C@@]4(O)C[C@@H](O)CC[C@]4(C)[C@H]3CC[C@]12C, which Activity [1] is on record?
**A.** Active

**Q.** And the Activity (HEK293 [2])?
**A.** inactive

**Q.** What does the source list for C[C@H](CCC(=O)N(C)C)[C@H]1CC[C@H]2[C@@H]3CC=C4C[C@@H](OC(=O)N(CCO)CCO)CC[C@]4(C)[C@H]3CC[C@]12C?
**A.** Activity (HEK293 [3]): Dose-dependent effect; pEC50 [4]: 6.19; pEC50 [5]: 5.77; Ratio EC50 (Homo sapiens): 2.5; pEC50 [6]: 5.80; Activity (HEK293 [7]): Active

**Q.** What does the source list for CCCCN(CCCC)C(=O)O[C@H]1CC[C@@]2(C)C(=CC[C@H]3[C@@H]4CC[C@H]([C@H](C)CCC(=O)N(C)C)[C@@]4(C)CC[C@@H]32)C1?
**A.** Activity (HEK293 [8]): inactive; Activity (HEK293 [9]): inactive

**Q.** For O=C1[C@H](CC[C@H](O)c2ccc(F)cc2)[C@@H](c2ccc(O)cc2)N1c1ccc(F)cc1, which Activity (HEK293 [10]) is on record?
**A.** inactive

**Q.** And the Activity (HEK293 [9])?
**A.** inactive
